# Bioassay records deposited in PubChem BioAssay by several laboratories.
# Only some compounds are listed: those with a hit (about 9% of all), similar ones and a draw of the others.
# D1 mod: allosterically modulates the human D1 dopamine receptor; B-score at 10 µM; hit rate 5.9% among 58,000; HEK293 D1, CRE-luciferase, dopamine EC30 potentiation; actives deviate in either direction; P21728;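 active = luminescence count or its row- and column-corrected plate score outside the 99.7% band of the plate's sample wells, on either side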
# M1 ag: agonists of M1 muscarinic receptor; CHO-M1 cells, Fluo-4 calcium fluorescence, agonist mode; hits give high values; B-score at 10 µM; hit rate 3% among 64,000;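 active = fluorescence rise, raw or as B-score row- and column-corrected plate score, outside the 99.7% band of its plate's samples, either direction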
# mHtt clearance: mutant huntingtin protein clearance. HeLa Exon1htt(103Q)mCFP, aggregate imaging; zero = plate's median compound well. inhibition, % at 1.5 µM. hit rate 0.42% among 47,000;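 active = inhibition of aggregate fluorescence above about 70%, also judged a hit by eye on the cell image, limit read from the data, passing the limit was not always enough; inconclusive = no rule stated for this call; inactive = not judged a hit on image review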;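 also: cells exposed to compound for three days before fixation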
# AP complement: orthogonal test for alternative complement pathway inhibitors | Human serum alternative complement pathway, LPS-coated ELISA, C3 deposition; tested in compound mixtures | inhibition, % at 5 µM | hit rate 0.08% among 62,000;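 active = inhibition above 30% in each of the two pooled mixtures holding the compound, so the lower value exceeds 30%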;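 also: 0% = serum in Mg-EGTA without compound and 100% = EDTA serum blank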
#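 Medium: diluted human serum in Mg2+-EGTA GVB++. Assay system: human serum complement alternative pathway, C3 deposition onto LPS. Also added: Plate-bound LPS. Technique: Anti-C3 ELISA, OD 450 nm. Measure: percent inhibition. Incubation: 1 h at 37 °C. Dosing: 5 µM each compound, pools of ten, 50 µM per pool.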
# M1 antagonist: M1 muscarinic receptor (rat) antagonism. P08482. CHO-M1 cells, Fluo-4 calcium, ACh EC80 antagonist mode; hits give low values. B-score at 10 µM. hit rate 3.4% among 64,000. AID 628;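 active = calcium fluorescence response, raw or row-and-column corrected B-score, differing from the plate sample mean either way at a set confidence level, mostly lower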
# Target sequence (P08482 whole entry, looked up): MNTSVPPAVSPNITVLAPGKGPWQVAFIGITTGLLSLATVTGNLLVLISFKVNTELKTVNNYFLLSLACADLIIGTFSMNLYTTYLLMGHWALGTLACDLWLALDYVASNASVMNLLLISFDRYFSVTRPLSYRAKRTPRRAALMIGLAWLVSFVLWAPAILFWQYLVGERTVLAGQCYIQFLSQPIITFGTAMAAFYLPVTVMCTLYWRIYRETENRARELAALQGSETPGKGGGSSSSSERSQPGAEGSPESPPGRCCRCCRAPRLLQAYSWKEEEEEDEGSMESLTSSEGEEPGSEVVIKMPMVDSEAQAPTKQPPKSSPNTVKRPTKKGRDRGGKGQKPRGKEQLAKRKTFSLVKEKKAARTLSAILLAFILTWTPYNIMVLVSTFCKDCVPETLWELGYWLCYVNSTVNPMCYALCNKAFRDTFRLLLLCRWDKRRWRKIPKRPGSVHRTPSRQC
# M1 agonist conf: rat M1 muscarinic agonism, confirmation. shares compounds with M1 ag. CHO-M1 cells, Fluo-4 calcium fluorescence, agonist mode; actives lie on both sides. fluorescence change (max-min) at 10 µM. hit rate 19% among 1,700. AID 1488;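 active = fluorescence change differs from the solvent-only DMSO control mean at a set confidence level in both duplicate runs; inconclusive = differs from solvent-only control mean in just one of two runs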;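 also: an EC20 dose of acetylcholine follows compound addition during the same imaging run; raw fluorescence intensity difference in instrument units with no normalization to controls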
# M4 ag counter: counter-screen for M1 agonists: activity at rat M4 receptor; shares compounds with M1 ag; CHO M4/Gqi5 cells, Fluo-4 calcium fluorescence, agonist mode; actives lie on both sides; fluorescence change (max-min) at 10 µM; hit rate 9% among 1,700;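 active = fluorescence change differing from the plate's solvent-only control wells at 99.7% confidence in both duplicates, whether higher or lower; inconclusive = differs from solvent controls in only one of two duplicates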
# M1 antag confirm: M1 muscarinic receptor (rat) antagonism, confirmed; shares compounds with M1 antagonist; CHO-M1 cells, Fluo-4 calcium, ACh EC80 antagonism; hits give low values; calcium response (max-min fluorescence) at 10 µM; hit rate 43% among 1,700;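 active = calcium response below the same-plate mean of wells given acetylcholine alone at its 80%-effect dose, minus 3 SD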;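 also: raw fluorescence intensity difference in arbitrary instrument units and not normalized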
# mGluR4 antag: acts on human mGluR4 in M1 antagonist selectivity test; shares compounds with M1 antagonist; CHO-mGluR4 calcium flux, Fluo-4 fluorescence, glutamate EC80; hits give low values; fluorescence response (max-min) at 10 µM; hit rate 0.9% among 1,700; AID 678;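 active = fluorescence response below the plate's average for near-maximal glutamate wells, less 3 SD of those wells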;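 also: raw unnormalized fluorescence span taken in the window right after glutamate addition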
# D1 mod confirm: D1 receptor (human) allosteric modulation, confirmed; shares compounds with D1 mod; HEK293 D1 CRE-luciferase, dopamine EC30 potentiation; hits give high values; luminescence at 10 µM; hit rate 88% among 2,200; AID 642;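 active = luminescence in either of two replicates above the same-plate mean plus 3 SD of the low-dose dopamine control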
# D1 ag no DA: D1 (human) signaling in absence of dopamine. shares compounds with D1 mod. HEK293 D1 CRE-luciferase, luminescence, no dopamine; hits give high values. luminescence at 10 µM. hit rate 0.8% among 1,900; in the data active = luminescence above about 3900
# Isoprot counter: alters isoproterenol CRE-luciferase response in HEK293 cells; calls only at 10 µM; HEK293 D1 CRE-luciferase, isoproterenol EC30 counter-screen; hit rate 63% among 2,200; shares compounds with D1 mod; AID 647;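 active = luminescence in either replicate above plate mean of wells with a partly effective reference agonist dose plus 3 SD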;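 also: isoproterenol raises cAMP through native beta-adrenoceptor Gs so signal bypasses D1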
# * = called active by the depositor; i = inactive; ? = inconclusive; / = not tested or not shown; + = active, no number.
SMILES,D1 mod,M1 ag,mHtt clearance,AP complement,M1 antagonist,M1 agonist conf,M4 ag counter,D1 mod confirm,D1 ag no DA,Isoprot counter,others
O=C(Nc1ncnc2sc3c(c12)CCCCC3)c1ccco1,5.28*,37.2*,21.5,10.9,-10.2*,-10.8,-52.8,9540*,1788,i,
O=C(CN1CCC(n2nnc3cc(F)ccc32)CC1)NC1CC1,0.225,-0.991,/,19.5,0.164,/,/,/,/,/,
Cc1c(C)c2cc(Cl)c(OCc3nn[nH]n3)cc2oc1=O,-0.236,-0.835,-87.0,4.9,-0.513,/,/,/,/,/,
CC(=O)c1sc2nc(-c3cccs3)cc(C(F)(F)F)c2c1N,5.88*,97.7*,-7.3,17.5,-1.37,123*,39.8,12244*,1624,+,
COC(=O)c1cc(OC)c(OC)cc1NC(=O)C1CCC(=O)N1S(=O)(=O)c1ccc(C)cc1 (centres undefined),9.15*,-2.01*,/,-3.1,-0.0421,?,-25.9,16888*,/,+,
Cc1ccc(S(=O)(=O)c2cc3c(=O)n4ccccc4nc3n(Cc3ccco3)c2=N)cc1C,5.97*,5.93*,20.3,9.1,-0.475,20.2,11.1,13264*,1500,+,
COc1ccccc1N1CCN(Cc2ccc(OC)c(OC)c2OC)CC1,0.0453,-2.64*,/,-4.2,-6.28*,-15.7,-35.7,/,/,/,M1 antag confirm=601;mGluR4 antag=197
C=C(C)c1cccc(C(C)(C)NC(=O)N2CCN(C/C=C/c3ccccc3)CC2)c1,/,/,24.1,/,/,/,/,/,/,/,
COCCCNC(=O)C(C#N)c1nc2ccccc2nc1N1CCCC1 (centres undefined),12.1*,340*,-4.3,/,-1.74,230*,749*,18008*,1688,+,
COC(=O)c1cc2ccsc2n1Cc1cc(=O)n2ccccc2n1,/,-1.81*,/,16.8,-7.39*,-15.5,-47.2,/,/,/,M1 antag confirm=27.7*;mGluR4 antag=201
COCCCNC(=O)C1CCN(c2ncccn2)CC1,1.77*,2.57*,21.4,12.7,-0.141,-22.2,-50.6,5220,1492,i,
Cc1onc(-c2ccccc2Cl)c1C(=O)N1CCN(c2cccc(Cl)c2)CC1,/,0.486,/,20.9,-0.0643,/,/,/,/,/,
COc1cc(C2C(C#N)=C(N)Oc3cc(N(C)C)ccc32)cc2c1OCO2 (centres undefined),7.25*,44.8*,/,-5.2,-0.252,206*,203*,15056*,1964,+,
O=C(Nc1sc2c(c1C(=O)NC1CCCCC1)CCC2)c1ccco1,1,0.328,/,-8.9,-0.902,/,/,/,/,/,
COCCCNC(=O)c1ccc(CS(=O)(=O)c2ccc(OC)cc2)o1,0.144,0.275,/,0.1,-0.191,/,/,/,/,/,
c1ccc(Cn2c(-c3ccco3)nc3nc4ccccc4nc32)cc1,3.54*,3.69*,47.3,2.1,-0.533,?,?,7452*,1544,+,
Cn1c(=O)c(-c2ccccc2)nc2ccccc21,/,/,40.1,/,/,/,/,/,/,/,
CCOC(=O)C1CCCN(C2CC(=O)N(c3cccc(C(F)(F)F)c3)C2=O)C1 (centres undefined),/,9.04*,/,23.4,-3.31*,66.5*,-37.7,/,/,/,M1 antag confirm=619;mGluR4 antag=238
Nc1c(NCCC2=CCCCC2)c(=O)[nH]c(=O)n1Cc1ccccc1,/,-0.65,-8.0,2.5,-0.00988,/,/,/,/,/,
COc1ccc(N(C)S(=O)(=O)c2cccc(C(=O)NC3=NCCS3)c2)cc1,-1.05,0.183,/,-0.6,-0.008,/,/,/,/,/,
O=C(CCn1nnc2ccccc21)N1CCC(O)(c2cccc(F)c2)CC1,-0.495,0.537,/,14.6,1.23,/,/,/,/,/,
CCn1cnc2sc(C(=O)N(Cc3ccc(N(C)C)cc3)Cc3ccco3)c(C)c2c1=O,4.85*,11.6*,/,0.9,0.0853,-22.4,?,12360*,/,+,
CC(C)(C)C(=O)c1sc(Nc2ccccc2)nc1N,12.1*,3.07*,36.0,-8.0,0.666,?,-57.1,16628*,1584,+,
COC(=O)c1ccc(NC(=O)CSc2nnc(CNc3ccc(F)cc3)n2C)cc1,0.132,1.61,35.5,4.0,-1.01,/,/,/,/,/,
CCC(=O)N1CCN(c2nc(-c3ccccc3)c3c(c2C#N)CCCC3)CC1,/,0.218,/,16.6,-0.386,/,/,/,/,/,
SMILES,D1 mod,M1 ag,mHtt clearance,AP complement,M1 antagonist,M1 agonist conf,M4 ag counter,D1 mod confirm,D1 ag no DA,Isoprot counter,others
Cn1c(=O)c2c(SCc3cccnc3)nc(CC(C)(C)C)nc2n(C)c1=O,/,-0.337,/,-0.1,-0.842,/,/,/,/,/,
Cc1ccc(S(=O)(=O)c2cc3c(=O)n4ccccc4nc3n(C)c2=N)cc1,5.29*,5.13*,/,/,-0.0154,-11.4,?,13268*,1724,+,
Cc1cc(N)n(-c2nc(-c3cccnc3)nc3ccccc23)n1,4.33*,5.62*,/,-0.3,-0.564,?,-76.4,12176*,1524,i,
Cc1cc(C)nc(NCCCc2ccccc2)n1,/,/,-26.8,-6.5,/,/,/,/,/,/,
Cc1ccc(SCc2cc(=O)[nH]c(/N=C(\N)Nc3ccc(C)c(C)c3)n2)cc1,/,/,20.9,/,/,/,/,/,/,/,
CC(C)(Oc1ccc(Cl)cc1)C(=O)OCC(=O)N1CCCC1,0.00931,0.763,/,19.4,0.0625,/,/,/,/,/,
CCc1nc2ccccc2n(CC)c1=O,4.24*,12.7*,-1.7,-9.0,0.00124,-5.37,-48.3,10236*,2112,+,
O=C(C1CCN(S(=O)(=O)c2cccc3cccnc23)CC1)N1CCn2c1nc1ccccc12,4.87*,22.3*,33.4,15.6,6.61*,-11.4,-43.4,12004*,2024,+,
Clc1ccc(-n2nnnc2-c2ccccc2)cc1,3.54*,3.31*,/,-0.7,-0.453,-25.7*,-49.3,8784*,1344,i,
Cc1ccc(S(=O)(=O)NC2=NCN(C3CCCCC3)CN2)cc1,0.256,-0.0154,-13.6,11.6,-0.52,/,/,/,/,/,
COc1cc2c(cc1OC)C1=C(C#N)CN(C3CCCCC3)CN1CC2,4.16*,5.14*,/,13.3,-0.395,-7.11,-17.4,14420*,1880,+,
